OX1R antag-1 = blocks the human orexin 1 receptor; CHO/OX1R cells, Fluo-8 calcium fluorescence, orexin A; AID 434989; O43613; inhibition, % at 5 µM; 0.43% of 330,000 active;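 active means inhibition above its plate's threshold, mean inhibition of all tested compounds on the plate plus 3 SD, cut at about 37% in these data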;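 further: 0% = orexin A challenge wells and 100% = SB-334867-A antagonist wells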
GPR7 antagonist = human neuropeptides B/W receptor 1 antagonism | inhibition, % at 4.4 µM | 1.1% of 290,000 active | P48145 | GPR7-expressing cells, fluorescence antagonist assay; in the data active means inhibition above about 16%, passing the limit was not always enough;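 further: cells stimulated with the agonist NPW; 0% = agonist with vehicle and 100% = vehicle without agonist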
Target sequence (P48145 whole entry, looked up): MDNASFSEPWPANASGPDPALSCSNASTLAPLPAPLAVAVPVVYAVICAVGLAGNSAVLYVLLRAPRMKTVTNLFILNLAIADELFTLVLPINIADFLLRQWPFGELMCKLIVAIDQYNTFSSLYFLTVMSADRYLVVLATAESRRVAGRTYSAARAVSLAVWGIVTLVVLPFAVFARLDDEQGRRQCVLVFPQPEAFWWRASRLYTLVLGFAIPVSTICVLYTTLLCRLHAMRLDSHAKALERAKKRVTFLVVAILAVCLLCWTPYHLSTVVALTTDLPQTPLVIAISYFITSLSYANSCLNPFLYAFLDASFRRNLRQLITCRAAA
OX1R antag-2 = blocks the human orexin 1 receptor; OX1R-expressing cells, FRET antagonist read-out; inhibition, % at 6.6 µM; 1.8% of 330,000 active; AID 485270; in the data active means inhibition mostly above about 38%, no sharp cut-off; inactive means mostly below about 40%;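 further: 0% = agonist challenge alone and 100% = reference antagonist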
CHO parental Ca = counter-screen for OX1R antagonists: effect in parental CHO cells; inhibition, % at 5.6 µM; 0.63% of 330,000 active; parental CHO-K1, ATP-induced calcium, Fluo-8 fluorescence;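 active means inhibition above that plate's mean sample inhibition plus 3 SD, cut at about 26% in these data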;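 further: 0% = ATP-challenged DMSO wells and 100% = DMSO wells without ATP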
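Material: parental CHO cells / Compound: single nominal dose of 5.6 µM per compound / Signal: Fluo-8 fluorescence / Replicates: singlicate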
MPTP inh = permeability transition pore inhibition; 1.4% of 360,000 active; inhibition, % at 10 µM; AID 602449; isolated mouse mitochondria, Ca2+ swelling absorbance, 30 min;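 active means inhibition of 50% or more, scaled per plate between neutral and stimulator controls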;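 further: 0% = DMSO wells given calcium and 100% = 1 mM EGTA wells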
GPR7 antag cf = confirmation of human GPR7 antagonists; shares compounds with GPR7 antagonist; GPR7-expressing cells, calcium fluorescence antagonist mode; inhibition, % at 4.4 µM; 52% of 2,400 active; AID 1952; in the data active means inhibition above about 24%;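 further: stimulated with the GPR7 agonist NPW; 0% = agonist plus vehicle and 100% = vehicle alone without agonist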
MCHR1 antagonist = MCHR1 (human) antagonism in GPR7 counter-screen; shares compounds with GPR7 antagonist; MCHR1-expressing cells, fluorescence antagonist assay; inhibition, % at 4.4 µM; 62% of 2,400 active; AID 2148; in the data active means inhibition above about 22%;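 further: 0% = vehicle with agonist and 100% = vehicle without agonist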
The depositor's hits bear a star; . = no result shown. Compounds with a hit are over-represented: about 3.8% of the library has one in this group of screens.

SMILES | OX1R antag-1 | GPR7 antagonist | OX1R antag-2 | CHO parental Ca | MPTP inh | GPR7 antag cf | MCHR1 antagonist
CCN(CC)C(=O)CN1C(=O)/C(=C/c2ccccc2)SC1=S | -29 | 1 | 15 | -12 | 10 | . | .
CCCN(CC(=O)Nc1ccccc1C)C(=O)c1ccc2c(c1)S(=O)(=O)N=C1CCCCCN12 | 14 | . | 3 | 12 | 0 | . | .
O=C(O)CCC(=O)Nc1nc2nccc(-c3ccccc3)n2n1 | 4 | -10 | 14 | -7 | 0 | . | .
CCOC(Cn1ccc(=O)[nH]c1=O)OCC | -6 | 27* | 5 | 1 | 2 | 0 | 14
N#CCCn1cc(/C=N/O)c(-c2ccc(-c3ccccc3)cc2)n1 | 6 | 27* | 23 | 0 | -11 | 31* | 42*
CC(NCc1cc(Br)ccc1OCC(=O)NCc1ccccc1)c1ccccc1 (configuration not stated) | 5 | 30* | 15 | -17 | 6 | 34* | 40*
O=C(Cc1n[nH]c(=O)c2ccccc12)OCC(=O)c1ccc2c(c1)OCCO2 | -19 | 28* | 25 | -19 | 2 | -9 | 15
Cc1ccc(N2C(=O)c3ccccc3C2C(=O)c2ccc(C)c(C)c2O)cc1 (configuration not stated) | -30 | 5 | 16 | -20 | 8 | . | .
O=C(O)c1ccc(CNS(=O)(=O)c2ccc3ccccc3c2)cc1 | 4 | 23* | 23 | 13 | 0 | 6 | -4
Cc1cc(CNC(=O)Cn2cc([N+](=O)[O-])cn2)c2ccccc2n1 | -2 | -3 | 7 | 0 | -1 | . | .
O=C(Nc1cccc(CNCCc2c[nH]c3ccccc23)c1)c1ccccc1Cl | -12 | 47* | 13 | 4 | 1 | 54* | 51*
N/C(=N\c1nc2c(c(=O)[nH]1)CCCC2)Nc1ccccc1 | -7 | 31* | 11 | -4 | -5 | 8 | 18
COc1ccc(Nc2sc(C(=O)Nc3cccc(Cl)c3)c(N)c2C(=O)Nc2ccccc2OC)cc1 | 51* | 50* | 0 | 48* | . | 77* | 86*
CCC(C(N)=O)N1C(=O)C2C3CCC(C3)C2C1=O (configuration not stated) | . | . | . | . | -1 | . | .
Cc1ccc(CS(=O)(=O)c2ncc(Cl)c(C(=O)Nc3ccc(OC(F)F)cc3)n2)cc1 | 51* | 43* | 25 | 59* | -4 | 84* | 96*
COc1ccc(C(CCNCc2ccc(N(C)C)cc2)C(C)C)cc1 (configuration not stated) | -4 | 24* | 8 | -9 | 45 | 22 | 50*
Cc1cc(C)c(S(=O)(=O)c2ccccc2C)c(N(C)C)n1 | 7 | -13 | 6 | -6 | 2 | . | .
CCc1ccc(N(CC(=O)Nc2ccccc2C(=O)N2CCCC2)S(C)(=O)=O)cc1 | -3 | 0 | 14 | -13 | 0 | . | .
COc1ccc(N2C(c3ccsc3)=Cc3cc4c(cc3C2c2c[nH]c3ccccc23)OCO4)cc1 (configuration not stated) | . | . | . | . | 2 | . | .
CS(=O)(=O)NCCCCCCNS(C)(=O)=O | -13 | -3 | 17 | 3 | 0 | . | .
CNC[C@@H](CC1CCCCC1)NC[C@H](CC(C)C)NCCc1cccc(C(F)(F)F)c1 | 5 | 56* | 15 | 20 | 5 | 73* | 88*
O=C(O)c1ccc(Nc2ccc(F)c(F)c2)c([N+](=O)[O-])c1 | -6 | 36* | 27 | -6 | 1 | -9 | 1
CCOc1cc(NC(=S)Nc2ccccc2)c(OCC)cc1NC(=O)c1ccc(OC)cc1 | -30 | -4 | 28 | -22 | -2 | . | .
CC(=O)N(Cc1c(C#N)c2ccccc2n1C)c1ccccc1 | -21 | 2 | 14 | -12 | -8 | . | .
C=CCOc1ccccc1C(=O)/C=C1/C(=O)Nc2ccccc21 | 17 | 37* | 20 | 33* | 0 | 59* | 82*
SMILES | OX1R antag-1 | GPR7 antagonist | OX1R antag-2 | CHO parental Ca | MPTP inh | GPR7 antag cf | MCHR1 antagonist
CCCC(=O)N(CCN(Cc1ccccc1)C(=O)CCC)Cc1ccccc1 | -19 | 31* | 36 | -20 | 2 | 43* | 31*
CN(C)c1ccc(CC(=O)c2nc3ccccc3s2)cc1 | -20 | 5 | 4 | -4 | 0 | . | .
O=C(NS(=O)(=O)Oc1cccc(F)c1)OC[C@@H]1CCCN2CCCCC12 (some centres not stated) | -5 | 23* | 10 | 2 | -2 | -11 | 10
COc1ccc(CSCC(=O)N/N=C/c2ccc(OCC(=O)NCc3ccco3)cc2)cc1 | 15 | -7 | 32 | 9 | 2 | . | .
CCC(C)(C(=O)NC1CCCC1)N(Cc1cccs1)C(=O)c1ccc2c(c1)OCO2 (configuration not stated) | 3 | 29* | 15 | -19 | 0 | 29* | 25*
COc1ccc(S(=O)(=O)N2CCCCCC2)cc1C(=O)N(C)CC(=O)Nc1cc(C)ccc1C | . | 30* | . | . | 1 | 19 | 20
O=C(NC(=S)NC1CCSC1=O)c1ccc([N+](=O)[O-])cc1 (configuration not stated) | 4 | -9 | 35 | 4 | -1 | . | .
C/C(=N\NC(=O)Cc1ccc([N+](=O)[O-])cc1)c1cccnc1 | . | 23* | . | . | 0 | 0 | 16
COc1ccc(C(=O)NC(C)CCCC(C)(C)O)cc1OC1CCN(C(C)=O)CC1 (configuration not stated) | . | -5 | . | . | -1 | . | .
CCN(CC(=O)NC1CCS(=O)(=O)C1)S(=O)(=O)c1ccc(C)cc1C (configuration not stated) | -11 | 0 | 2 | -12 | -2 | . | .
CCOC(=O)c1c(-c2ccccc2)oc2ccc(OCC(O)CNCCN(C)C)cc12 (configuration not stated) | -22 | 72* | -1 | 5 | -3 | 60* | 69*
O=C(CCC(=O)N1CCSc2ccccc21)Nc1ccc(F)cc1 | -27 | 32* | 3 | -13 | 0 | -2 | 5
CC(=O)c1ccc(S(=O)(=O)N2CCN(c3ccccc3F)CC2)cc1 | -13 | 25* | 17 | 7 | 2 | 25* | 23*
COc1ccc(-c2cc3cc4c(cc3cn2)OCO4)cc1 | -14 | . | 16 | -13 | 1 | . | .
Cc1nn(C)c(C)c1Nc1ccc(N2C(=O)C3C4C=CC(C4)C3C2=O)cc1[N+](=O)[O-] (configuration not stated) | -9 | 26* | 23 | 3 | 3 | 2 | 5
O=C(Oc1ccc(C(=S)N2CCOCC2)cc1)c1ccccc1 | -17 | 42* | 11 | 2 | -2 | 26* | 15
COc1ccc(-n2c(-c3ccc(Cl)cc3)c[n+]3c2CCc2ccccc2-3)cc1 | -21 | 31* | 6 | -3 | 0 | 33* | 35*

Source: PubChem
